Assay results taken from ChEMBL document CHEMBL1629477, “Efficient synthesis of 6-(hetero)arylthieno[3,2-b]pyridines by Suzuki-Miyaura coupling. Evaluation of growth inhibition on human tumor cell lines, SARs and effects on the cell cycle” (2010).

Columns and labels:
Assay type in all cases: functional
NCI-H460 [1] = assay: Growth inhibition of human NCI-H460 cells after 48 hrs by sulforhodamine B assay; conditions: NCI-H460, 48 h
How it was run: (§1)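 Cells kept adherent in RPMI-1640 with 5% heat-inactivated FBS, 2 mM glutamine and penicillin/streptomycin at 37 °C, 5% CO₂. Seeded at 1.5 × 10⁵ cells/mL (MCF-7) or 0.75 × 10⁵ cells/mL (A375-C5, NCI-H460), then grown 24 h. Exposed 48 h to five serial dilutions from up to 150 µM, DMSO ≤0.25%. SRB stain, absorbance 492 nm. GI₅₀ is 50% net growth inhibition; three experiments in duplicate; doxorubicin positive control.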

A-375 = assay: Growth inhibition of human A375 cells after 48 hrs by sulforhodamine B assay; conditions: A-375, 48 h; how it was run: as §1
MCF7 = assay: Growth inhibition of human MCF7 cells after 48 hrs by sulforhodamine B assay; conditions: MCF7, 48 h; how it was run: as §1
NCI-H460 [2] = assay: Cell cycle arrest in human NCI-H460 cells assessed as accumulation at G2/M phase after 48 hrs by flow cytometry
How it was run: (§2)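 NCI-H460 cells plated at 0.75 × 10⁵ cells/mL, then exposed 48 h to GI₅₀ or 2 × GI₅₀ concentrations (from the SRB assay). Controls were medium only (blank) and DMSO solvent. Cells were harvested, fixed in 70% ethanol and resuspended in PBS. G1/G0, S and G2/M fractions were read by flow cytometry. Three independent experiments in duplicate, mean ± SD.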

NCI-H460 [3] = assay: Cell cycle arrest in human NCI-H460 cells assessed as accumulation at G1 phase after 48 hrs by flow cytometry; how it was run: as §2

Structure (SMILES)	GI50 (NCI-H460 [1])	GI50 (A-375)	GI50 (MCF7)	Activity (NCI-H460 [2])	Activity (NCI-H460 [3])
COC(=O)c1sc2cc(-c3ccoc3)cnc2c1N	> 120 µM	> 120 µM	> 120 µM	–	–
COC(=O)c1sc2cc(-c3cnn(C)c3)cnc2c1N	> 150 µM	> 150 µM	> 150 µM	–	–
COC(=O)c1sc2cc(-c3cnc(OC)nc3OC)cnc2c1N	> 75 µM	> 75 µM	> 75 µM	–	–
COC(=O)c1sc2cc(-c3ccc(C(C)=O)cc3)cnc2c1N	> 150 µM	> 150 µM	> 150 µM	–	–
COC(=O)c1sc2cc(-c3ccc4ccccc4c3)cnc2c1N	43.5 µM	95.6 µM	50.9 µM	–	–
COC(=O)c1sc2cc(-c3ccc(C(F)(F)F)cc3)cnc2c1N	> 150 µM	> 150 µM	> 150 µM	–	–
COC(=O)c1sc2cc(-c3cc(OC)cc(OC)c3)cnc2c1N	31.8 µM	82 µM	56.6 µM	–	–
COC(=O)c1sc2cc(-c3ccccc3N)cnc2c1N	3.8 µM	2.5 µM	4.2 µM	12%	–
COC(=O)c1sc2cc(-c3ccsc3)cnc2c1N	12.4 µM	12.1 µM	12.7 µM	–	–
COC(=O)c1sc2cc(-c3cncc4ccccc34)cnc2c1N	7.7 µM	10.1 µM	10.7 µM	–	–
COC(=O)c1sc2cc(-c3cnc4ccccc4c3)cnc2c1N	9.5 µM	9.1 µM	9.8 µM	–	–
COC(=O)c1sc2cc(-c3cccs3)cnc2c1N	18 µM	> 150 µM	26.9 µM	–	–
COC(=O)c1sc2cc(-c3ccc(N)cc3)cnc2c1N	37.1 µM	80.8 µM	108 µM	–	–
COC(=O)c1sc2cc(-c3cccc(N)c3)cnc2c1N	> 150 µM	> 150 µM	> 150 µM	–	–
COC(=O)c1sc2cc(-c3ccc(C#N)cc3)cnc2c1N	> 75 µM	> 75 µM	> 75 µM	–	–
COC(=O)c1sc2cc(-c3ccc4c(ccn4C)c3)cnc2c1N	20.3 µM	21.2 µM	23 µM	–	–
COC(=O)c1sc2cc(-c3ccc(OC)nc3)cnc2c1N	> 37.5 µM	> 37.5 µM	> 37.5 µM	–	–
COC(=O)c1sc2cc(-c3ccc(-c4cccs4)s3)cnc2c1N	0.7 µM	> 75 µM	1 µM	–	15%
COC(=O)c1sc2cc(-c3ccc4ncccc4c3)cnc2c1N	> 150 µM	> 150 µM	> 150 µM	–	–
COC(=O)c1sc2cc(-c3cccnc3)cnc2c1N	> 112 µM	> 112 µM	> 112 µM	–	–
COC(=O)c1sc2cc(-c3ccc(OC)cc3)cnc2c1N	> 150 µM	> 150 µM	> 150 µM	–	–
